The values that follow come from ChEMBL document CHEMBL5608233, “Fluorescent Peptides Sequester Redox Copper to Mitigate Oxidative Stress, Amyloid Toxicity, and Neuroinflammation” (ACS Med Chem Lett, 2024).

Active and inactive are the calls of the source. No cut-off for these calls is given here. Residues, ends and D or L forms follow the SMILES beside them. *: point of attachment. X1 = CN(C)c1ccc2c3c(cccc13)C(=O)N(CCN*)C2=O A value given as a limit tells only on which side of the number the result lay.

In data set [1] the target is Amyloid-beta precursor protein (Homo sapiens) (UniProt P05067). In words: Inhibition of Amyloid beta 42 (unknown origin) aggregation extracted from Escherichia coli BL21 assessed as decrease in amyloid beta fibril formation incubated for 48 hrs by atomic force microscopy.
Chain of Amyloid-beta precursor protein (Homo sapiens) (P05067 whole entry): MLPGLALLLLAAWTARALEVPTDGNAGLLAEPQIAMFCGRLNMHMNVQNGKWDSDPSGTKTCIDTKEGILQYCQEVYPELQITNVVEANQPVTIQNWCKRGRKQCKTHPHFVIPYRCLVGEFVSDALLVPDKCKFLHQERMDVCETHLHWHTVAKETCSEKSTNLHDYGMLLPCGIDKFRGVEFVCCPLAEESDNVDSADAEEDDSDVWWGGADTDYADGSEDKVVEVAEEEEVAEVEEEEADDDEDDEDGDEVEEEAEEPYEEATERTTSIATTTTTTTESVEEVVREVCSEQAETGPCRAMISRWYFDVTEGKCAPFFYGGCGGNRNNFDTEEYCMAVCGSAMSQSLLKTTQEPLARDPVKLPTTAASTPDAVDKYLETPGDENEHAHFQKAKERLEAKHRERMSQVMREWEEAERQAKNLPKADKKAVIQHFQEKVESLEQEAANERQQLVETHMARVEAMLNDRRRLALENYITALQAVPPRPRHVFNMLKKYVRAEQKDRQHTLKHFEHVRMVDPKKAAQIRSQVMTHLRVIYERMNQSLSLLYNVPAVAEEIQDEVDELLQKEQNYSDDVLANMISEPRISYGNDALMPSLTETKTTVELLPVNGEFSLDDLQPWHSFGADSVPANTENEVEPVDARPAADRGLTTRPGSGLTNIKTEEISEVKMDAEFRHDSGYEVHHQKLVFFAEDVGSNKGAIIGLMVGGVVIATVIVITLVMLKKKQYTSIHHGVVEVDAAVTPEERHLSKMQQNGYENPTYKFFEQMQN
Data set [2] shares this target. In words: Inhibition of Amyloid beta 42 (unknown origin) aggregation extracted from Escherichia coli BL21 assessed as decrease in Cu2+ induced amyloid beta fibril formation incubated for 48 hrs in presence of Cu2+ by atomic force microscopy.
Data set [3] has the same target. In words: Inhibition of Amyloid beta 42 (unknown origin) extracted from Escherichia coli BL21 induced ROS production assessed as decrease in fluorescence intensity at 10 uM incubated for 20 mins in presence of Cu2+ and ascorbate by absorption spectroscopic analysis.
The species entered for data set [4] is Homo sapiens. In words: Binding affinity to Amyloid beta 16 (unknown origin) extracted from Escherichia coli BL21 by measuring quenching effect incubated for 15 mins in presence of Cu2+ by fluorescence quenching analysis.
Data set [5] is filed under the species Homo sapiens. In words: Binding affinity to Amyloid beta 16 (unknown origin) extracted from Escherichia coli BL21 assessed as increase in absorbance band by circular dichroism spectroscopic analysis. (In general: Circular dichroism is the unequal absorption of left and right circularly polarised light.)
Data set [6] is described as follows: Metal chelating activity assessed as compound-Cu2+ complex formation at 50 uM in presence of CuCl2 by UV-Visible fluorescence spectroscopic analysis. In outline:
(§1)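 Peptide solution at 50 μM mixed 1:1 with Cu2+, Zn2+, Fe3+ or Al3+. NMI emission recorded at λex 450 nm, λem 550 nm, and drop in fluorescence used to indicate complexation. Separate titration with Cu2+ (0–100 μM) into 50 μM peptide used to assess stoichiometry.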

The nature of data set [7]: Metal chelating activity assessed as compound-Cu2+ complex formation measured after 2 mins in presence of CuCl2 by UV-Visible fluorescence spectroscopic analysis.
A short description of data set [8]: Antioxidant activity assessed as inhibition of Cu2+ induced ROS production by measuring decrease in fluorescence intensity in presence of Cu2+ and ascorbate at 10 uM measured after 10 mins by absorption spectroscopic analysis. It is filed as functional. In outline:
(§2)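 Ascorbate added first. After 10 min, redox cycling triggered with Cu2+ alone or peptide–Cu2+ premixed in HEPES (50 mM, pH 7.4). Ascorbate consumption followed by absorbance at 265 nm over time.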

Data set [9] deals with SH-SY5Y. In words: Cytotoxicity against human SH-SY5Y cells at 100 uM incubated for 24 hrs by MTT assay. Format: toxicity, cell-based. In outline: (§3)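 SH-SY5Y cells exposed to peptide (10–100 μM) for 24 h. Viability by MTT.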
(Tetrazolium dyes change colour on reduction, which living cells bring about.)

Data set [10] can be described thus: Cytotoxicity against human SH-SY5Y cells assessed as cell viability at 100 uM incubated for 24 hrs by MTT assay relative to control. Format: toxicity, cell-based. The following applies: read-out: Activity. The method in brief: as §3
For data set [11], the system named is SH-SY5Y. In words: Neuroprotective activity against amyloid beta 42 induced toxicity in human SH-SY5Y cells assessed as increase in cell viability at 10 uM incubated for 24 hrs by MTT assay (reference value: 55 %). It is filed as functional. The method in brief:
(§4)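 SH-SY5Y cells incubated 24 h with Aβ42 fibrils (10 μM) and peptide (10 μM), in the absence or presence of Cu2+ (10 μM). Viability by MTT.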

Data set [12] concerns SH-SY5Y. In words: Neuroprotective activity against amyloid beta 42 and Cu2+ induced toxicity in human SH-SY5Y cells assessed as increase in cell viability at 10 uM incubated for 24 hrs by MTT assay (reference value: 48 %). It is filed as functional. In outline:
as §4

Data set [13] is described as follows: Cytotoxicity against mouse N9 cells at upto 50 uM incubated for 24 hrs by MTT assay. Format: toxicity, cell-based. The following applies: n9, 24 h. In outline: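 N9 microglia given a concentration series of peptide. Viability assessed.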
The subject of a further data set is N9. In words: Antiinflammatory activity in LPS-induced mouse N9 cells assessed as reduction in ROS production at 10 uM incubated for 24 hrs by DCFDA staining based analysis. Format: functional, cell-based. In outline:
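N9 cells treated with LPS (1 μg/mL, 24 h) with or without peptide (10 μM, or a concentration series). ROS read with DCFDA fluorescence. n = 3, one-way ANOVA.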

A short description of data set [14]: Antiinflammatory activity in LPS-induced mouse N9 cells assessed as reduction in nitrite production at 10 uM incubated for 24 hrs by griess assay relative to control. It is filed as functional. On the set-up: scale not given: the % may be the effect or the level left. In outline:
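LPS (1 μg/mL)-stimulated N9 microglia treated with peptide at 10 μM. Nitric oxide quantified as nitrite in the medium by Griess assay. Nitrite in LPS-only cells set as 100%. n = 3, one-way ANOVA.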
On the technique in general: The Griess reaction detects nitrite, a stable product of nitric oxide.

A short description of data set [15]: Metal chelating activity assessed as compound-Fe3+ complex formation by measuring decrease in fluorescence intensity at 50 uM in presence of FeCl3 by UV-Visible fluorescence spectroscopic analysis. The method in brief:
as §1

Data set [16] can be described thus: Metal chelating activity assessed as compound-Al3+ complex formation by measuring decrease in fluorescence intensity at 50 uM in presence of AlCl3 by UV-Visible fluorescence spectroscopic analysis. The method in brief:
as §1

A short description of data set [17]: Metal chelating activity assessed as compound-Zn2+ complex formation by measuring decrease in fluorescence intensity at 50 uM in presence of ZnCl2 by UV-Visible fluorescence spectroscopic analysis. In outline:
as §1

The species named for data set [18] is Homo sapiens. In words: Binding affinity to Amyloid beta 16 (unknown origin) extracted from Escherichia coli BL21 assessed as maximal quenching in presence of Cu2+ by fluorescence quenching analysis.
Data set [19] in a line: Antioxidant activity assessed as inhibition of Cu2+ induced ROS production by measuring decrease in fluorescence intensity in presence of stoichiometric ratio of 1:1 of Cu2+ and ascorbate at 10 uM measured after 10 mins by absorption spectroscopic analysis. It is filed as functional.
A short description of data set [20]: Antioxidant activity assessed as inhibition of Cu2+ induced ROS production by measuring decrease in fluorescence intensity in presence of stoichiometric ratio of 1:2 of Cu2+ and ascorbate at 10 uM measured after 10 mins by absorption spectroscopic analysis. It is filed as functional.
The nature of data set [21]: Antioxidant activity assessed as inhibition of Cu2+ induced ROS production by measuring decrease in fluorescence intensity in presence of ascorbate and H2O2 at 10 uM measured after 20 mins by absorption spectroscopic analysis. It is filed as functional.
Data set [22] in a line: Metal chelating activity assessed as compound-Fe3+ complex formation by measuring decrease in fluorescence intensity at 25 uM in presence of FeCl3 by UV-Visible fluorescence spectroscopic analysis.
Data set [23] is described as follows: Metal chelating activity assessed as compound-Al3+ complex formation by measuring decrease in fluorescence intensity at 25 uM in presence of AlCl3 by UV-Visible fluorescence spectroscopic analysis.
The nature of data set [24]: Metal chelating activity assessed as compound-Cu2+ complex formation by measuring decrease in fluorescence intensity at 25 uM in presence of CuCl2 by UV-Visible fluorescence spectroscopic analysis.
The nature of data set [25]: Metal chelating activity assessed as compound-Cu2+ complex formation by measuring quenching effect measured after 20 mins in presence of CuCl2 by fluorescence quenching analysis.
Data set [26] is described as follows: Antioxidant activity assessed as inhibition of Cu2+ induced ROS production by measuring decrease in fluorescence intensity in presence of Cu2+ and ascorbate at 10 uM by absorption spectroscopic analysis. Format: functional. The method in brief:
as §2

For the molecule `CN(C)c1ccc2c3c(cccc13)C(=O)N(CCNC(=O)[C@H](CCC(N)=O)NC(=O)[C@H](CCCCN)NC(=O)[C@H](Cc1c[nH]cn1)NC(=O)CN)C2=O` (H-GHKQ-X1), the inhibition result in data set [1], in data set [2] and in data set [3] was “Active” each time.
With `CN(C)c1ccc2c3c(cccc13)C(=O)N(CCNC(=O)[C@H](CCC(N)=O)NC(=O)[C@H](CCCCN)NC(=O)[C@H](Cc1c[nH]cn1)NC(=O)[C@@H](Cc1c[nH]cn1)NC(=O)CN)C2=O`, the result (in the data set listed under Homo sapiens [4]; in the data set listed under Homo sapiens [5]; in [6]; in data set [7]; in data set [8]; with N9) was Active. Also, the inhibition result in data set [1] and in data set [2] was “Active” each time. Further, the Activity entry in the data set on SH-SY5Y [9] was “Non-Toxic”; in the data set on SH-SY5Y [11] it was roughly 80%; with SH-SY5Y [12], 92%; in data set [13] it was “Non-Toxic”; in data set [14], 56%. Also, the viability at 24 h, 100 µM in [10] is greater than 90%. The outcome in [15], in [16] and in [17] was inactive.
As for `CN(C)c1ccc2c3c(cccc13)C(=O)N(CCNC(=O)[C@H](CCC(N)=O)NC(=O)[C@H](CCCCN)NC(=O)[C@H](Cc1c[nH]cn1)NC(=O)CNC(=O)CN)C2=O` (H-GGHKQ-X1), the result (in the data set filed under Homo sapiens [5]; in data set [19]; in data set [20]; in [21]; in [22]; in data set [23]) was inactive. For the same molecule, the result (in [7]; in data set [8]; in the data set on N9; in [24]) was Active. Also, the Activity in the data set filed under Homo sapiens [18] is 65%; with SH-SY5Y [9], “Non-Toxic”; in the data set with SH-SY5Y [11] it was roughly 80%; in the data set on SH-SY5Y [12], 85%; in [13] it was “Non-Toxic”; in data set [14] it was 70%. Moreover, the inhibition result in [1] and in data set [2] was “inactive” each time. Besides, the viability at 24 h, 100 µM in data set [10] was greater than 90%.
For `CN(C)c1ccc2c3c(cccc13)C(=O)N(CCNC(=O)[C@@H](N)CCC(N)=O)C2=O`, in [1], the inhibition result is “Active”. Also, the inhibition entry in [2] was “inactive”.
Consider `CN(C)c1ccc2c3c(cccc13)C(=O)N(CCNC(=O)[C@H](CCC(N)=O)NC(=O)[C@H](CCCCN)NC(=O)[C@@H](N)Cc1c[nH]cn1)C2=O`, for which the result (in the data set filed under Homo sapiens [5]; in data set [6]; in [7]; in [25]; in data set [26]; in data set [21]) was Active. In the data set on N9, the outcome was Active. Also, the inhibition entry in data set [1] and in [2] was “Active” each time. Moreover, the Activity entry was “Non-Toxic” with SH-SY5Y [9]; roughly 80% with SH-SY5Y [11]; 82% in the data set with SH-SY5Y [12]; “Non-Toxic” in data set [13]; 85% in [14]. In addition, the viability at 24 h, 100 µM in data set [10] is greater than 90%. Further, the outcome in [15] and in data set [16] was inactive.
Consider `NCCCC[C@H](NC(=O)[C@H](Cc1cnc[nH]1)NC(=O)CN)C(=O)O` (H-Gly-His-Lys-OH), for which the inhibition result in data set [1] and in data set [2] was “inactive” each time.
